Assay results as given in ChEMBL document CHEMBL1151714 (J Med Chem, 2008).
Calls of active or inactive are those of the source. The rule behind the calls is not given here.

Experiments:
MDA-MB-231 [1] = assay: cells; conditions: Homo sapiens, MDA-MB-231, 96 h
[2] = target: Baculoviral IAP repeat-containing protein 3 (Homo sapiens, UniProt Q13489); assay: Displacement of fluorescently tagged SM5F from human cIAP-2 BIR3 expressed in Escherichia coli BL21 cells by fluorescence polarization assay
Rattus norvegicus [3] = assay: Bioavailability in Sprague-Dawley rat at 25 mg/kg, po; assay type: ADME, organism-based; conditions: in vivo
Procedure, shortened: (§1)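 Rat pharmacokinetics after a single oral dose. Compounds were given at 25 or 30 mg/kg. Cmax, elimination half-life and AUC(0-∞) were determined, and oral bioavailability was calculated. Values are reported as mean ± deviation.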

Rattus norvegicus [4] = assay: Half life in Sprague-Dawley rat at 25 mg/kg, po; assay type: ADME, organism-based; set-up: dose 25 mg/kg, route oral; conditions: in vivo
Procedure, shortened: as §1

Rattus norvegicus [5] = assay: Cmax in Sprague-Dawley rat at 25 mg/kg, po; assay type: ADME, organism-based; set-up: dose 25 mg/kg, route oral; conditions: in vivo
Rattus norvegicus [6] = assay: AUC (0 to infinity) in Sprague-Dawley rat at 25 mg/kg, po; assay type: ADME, organism-based, Plasma; set-up: time infinity, dose 25 mg/kg, route oral; conditions: in vivo
Procedure, shortened: (§2)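 Rats were given a single oral dose of 25 or 30 mg/kg. Maximum plasma concentration (Cmax), elimination half-life and AUC(0-∞) were derived. Oral bioavailability was also reported.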

Rattus norvegicus [7] = assay: AUC (0 to infinity) in Sprague-Dawley rat at 30 mg/kg, po; assay type: ADME, organism-based, Plasma; set-up: dose 30 mg/kg, route oral, time infinity; conditions: in vivo
Procedure, shortened: as §2

MDA-MB-231 [8] = assay: Induction of cIAP1 degradation in human MDA-MB-231 cells at 10 nM after 24 hrs by Western blotting; assay type: functional, cell-based
Procedure, shortened: (§3)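 MDA-MB-231 cells were exposed to a range of concentrations for 24 hours. Whole-cell levels of cIAP-1, cleaved PARP and cleaved caspase-3 were then probed by Western blot.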

Rattus norvegicus [9] = assay: Cmax in Sprague-Dawley rat at 30 mg/kg, po; assay type: ADME, organism-based; set-up: dose 30 mg/kg, route oral; conditions: in vivo
MDA-MB-231 [10] = assay: Induction of PARP cleavage in human MDA-MB-231 cells at 100 nM after 24 hrs by Western blotting; assay type: functional, cell-based
Procedure, shortened: as §3

MDA-MB-231 [11] = assay: Induction of caspase 3 processing in human MDA-MB-231 cells at 100 nM after 24 hrs by Western blotting; assay type: functional, cell-based
Procedure, shortened: as §3

Rattus norvegicus [12] = assay: Half life in Sprague-Dawley rat at 30 mg/kg, po; assay type: ADME, organism-based; set-up: dose 30 mg/kg, route oral; conditions: in vivo
Procedure, shortened: as §1

MDA-MB-231 [13] = assay: Reversal of human XIAP BIR3-mediated suppression of cytochrome c-induced caspase-3/-7 activity in human MDA-MB-231 cell lysate by cell free functional assay
Procedure, shortened: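 Caspase-3/-7 in cell lysates was activated by adding cytochrome c and dATP. Recombinant XIAP BIR3 protein at 0.5 μM was used to suppress activation, and recovery of caspase-3/-7 activity was measured across compound doses. Activity was read at the 30-minute time point and expressed relative to maximum activation.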

Rattus norvegicus [14] = assay: Bioavailability in Sprague-Dawley rat at 30 mg/kg, po; assay type: ADME, organism-based; conditions: in vivo
Procedure, shortened: as §1

Chain of Baculoviral IAP repeat-containing protein 3 (Q13489 whole entry): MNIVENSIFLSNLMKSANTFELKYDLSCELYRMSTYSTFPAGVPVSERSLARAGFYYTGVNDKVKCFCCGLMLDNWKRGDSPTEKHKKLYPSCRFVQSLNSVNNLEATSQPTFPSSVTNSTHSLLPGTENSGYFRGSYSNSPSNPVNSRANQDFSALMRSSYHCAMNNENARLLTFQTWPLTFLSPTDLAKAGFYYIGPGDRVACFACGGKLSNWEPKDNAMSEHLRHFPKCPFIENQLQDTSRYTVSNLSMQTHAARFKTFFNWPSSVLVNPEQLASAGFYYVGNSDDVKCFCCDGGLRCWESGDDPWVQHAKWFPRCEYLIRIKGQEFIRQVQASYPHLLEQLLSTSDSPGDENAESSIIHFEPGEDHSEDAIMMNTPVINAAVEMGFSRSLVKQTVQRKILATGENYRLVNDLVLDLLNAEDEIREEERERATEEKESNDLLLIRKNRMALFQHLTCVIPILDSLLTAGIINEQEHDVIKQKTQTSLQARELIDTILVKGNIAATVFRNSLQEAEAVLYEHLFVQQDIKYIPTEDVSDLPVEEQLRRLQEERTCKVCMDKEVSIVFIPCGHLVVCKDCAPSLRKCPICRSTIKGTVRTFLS

## CN[C@@H](C)C(=O)N[C@H]1CNCC[C@H]2CC[C@@H](C(=O)NC(c3ccccc3)c3ccccc3)N2C1=O
MDA-MB-231 [1]
  IC50: 0.89 µM
[2]
  Ki: 0.0046 µM

## CN[C@@H](C)C(=O)N[C@H]1CCCC[C@H]2CC[C@@H](C(=O)NC(c3ccccc3)c3ccccc3)N2C1=O.Cl
Rattus norvegicus [3]
  F: 14%
Rattus norvegicus [4]
  t1/2: 1.7 h
Rattus norvegicus [5]
  Cmax: 0.545 µM
Rattus norvegicus [6]
  AUC: 482 µg/L

## CN[C@@H](C)C(=O)N[C@H]1CN(Cc2ccccc2)CC[C@H]2CC[C@@H](C(=O)NC(c3ccccc3)c3ccccc3)N2C1=O
[2]
  Ki: 0.0098 µM

## CN[C@@H](C)C(=O)N[C@H]1CN(C(=O)Cc2ccccc2)CC[C@H]2CC[C@@H](C(=O)NC(c3ccccc3)c3ccccc3)N2C1=O.Cl
Rattus norvegicus [7]
  AUC: 1985 µg/L
MDA-MB-231 [8]
  Activity: Active
Rattus norvegicus [9]
  Cmax: 0.532 µM
MDA-MB-231 [10]
  Activity: Active
MDA-MB-231 [11]
  Activity: Active
Rattus norvegicus [12]
  t1/2: 4.7 h
MDA-MB-231 [13]
  Activity: Dose-dependent effect
Rattus norvegicus [14]
  F: 24%

## CN[C@@H](C)C(=O)N[C@H]1CN(C)CC[C@H]2CC[C@@H](C(=O)NC(c3ccccc3)c3ccccc3)N2C1=O
[2]
  Ki: 0.0175 µM
